Hits are enriched below; roughly 2.6% of the tested compounds scored in any of these assays.
SENP6 inh: SENP6 protease inhibitors, primary screen, biochemical, luminescence, uHTS; inhibition, % at 10 µM; Recombinant SENP6 catalytic domain, aminoluciferin luminescence; 1.8% of 330,000 active; AID 2599, 2010; Sentrin-specific protease 6 (Homo sapiens), Q9GZR1;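 active = inhibition above about 50% at the single tested dose, limit read from the data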;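 also: plate controls were DMSO wells with enzyme for no effect and DMSO wells lacking enzyme for full effect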
SENP8 block-1: human SENP8 protease inhibitors, primary screen, biochemical, fluorescence, Nedd8 protein substrate, uHTS; 0.64% of 360,000 active; recombinant SENP8; AID 602440, 2012; inhibition, % at 20 µM; Sentrin-specific protease 8 (Homo sapiens), Q96LD8; in the data active = inhibition mostly above about 40%, no sharp cut-off; inactive = mostly below about 27%
Target sequence (Q96LD8 whole entry, looked up): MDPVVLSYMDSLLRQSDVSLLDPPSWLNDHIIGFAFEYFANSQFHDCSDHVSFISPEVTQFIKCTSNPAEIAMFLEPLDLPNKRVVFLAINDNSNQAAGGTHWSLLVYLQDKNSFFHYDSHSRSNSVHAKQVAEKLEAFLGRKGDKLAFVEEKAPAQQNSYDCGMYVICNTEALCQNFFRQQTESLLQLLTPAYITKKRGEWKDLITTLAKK
Platelet DG rel: inhibitors of platelet dense granule secretion, primary screen, cell-based, MLPCN, human platelets; 0.22% of 300,000 active; human platelet-rich plasma, SFLLRN dense granule ATP release, luminescence; inhibition, %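 (compounds screened at 7.5 µM in platelet-rich plasma)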;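 active = mean replicate score, as percent of positive control, at or above 50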
SENP7 inh: SENP7 protease inhibitors, primary screen, biochemical, luminescence, uHTS; Sentrin-specific protease 7 (Homo sapiens), Q9BQF6; inhibition, % at 5 µM; 1.5% of 330,000 active; recombinant SENP7, Z-RLRGG-aminoluciferin luminescence, 40 min;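 active = inhibition above about 50% at the single test dose, limit read from the data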;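 also: plate controls were DMSO with enzyme for no effect and no enzyme buffer wells for full effect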
SENP1 FRET inh: human SENP1 catalytic domain inhibitors, primary screen, biochemical, FRET, uHTS. Sentrin-specific protease 1 (Homo sapiens), Q9P0U3. recombinant SENP1 catalytic domain, CyPet-SUMO1-YPet FRET cleavage. inhibition, % at 10 µM. 0.21% of 360,000 active;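 active = inhibition at least 30% at 10 µM, raw YFP signal under a set limit, fluorescence ratio 0.5 to 1.5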;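 also: 0% = enzyme with DMSO and 100% = no enzyme wells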
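Compound: 10 µM single point, 0.5% DMSO; Test system: hSENP1 catalytic domain, recombinant; Timing: 50 min reaction at room temperature; Technique: FRET, CFP and YFP emission; Control set: no-enzyme wells low, DMSO-plus-enzyme wells high control.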
SENP8 block-2: SENP8 protease inhibitors, primary screen, biochemical, luminescence; inhibition, % at 10 µM; purified SENP8, Z-RLRGG-aminoluciferin cleavage; Sentrin-specific protease 8 (Homo sapiens), Q96LD8; 1.2% of 330,000 active; in the data active = inhibition above about 50%
SENP8 confirm: SENP8 protease inhibitors, retest, confirmation, biochemical, luminescence, single concentration; shares compounds with SENP7 inh; Recombinant SENP8, Z-RLRGG-aminoluciferin luminescence, 60 min; inhibition, % at 12.5 µM; 40% of 6,200 active; AID 488912, 2010;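 active = mean inhibition across replicates above about 50%, limit read from the data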
SENP6 confirm: SENP6 protease inhibitors, confirmation, biochemical, luminescence, single concentration; shares compounds with SENP7 inh; recombinant SENP6, Z-RLRGG-aminoluciferin luminescence; inhibition, % at 12.5 µM; 58% of 6,200 active
SENP7 confirm: SENP7 protease inhibitors, retest, confirmation, biochemical, luminescence, single concentration | shares compounds with SENP7 inh | recombinant SENP7, Z-RLRGG-aminoluciferin luminescence, 40 min | inhibition, % at 12.5 µM | 69% of 6,200 active
Casp3 select: caspase-3 protease inhibitors, confirmation, selectivity assay for SENP inhibitor project, biochemical, single concentration; shares compounds with SENP7 inh; purified caspase-3, Z-DEVD-aminoluciferin luminescence, 60 min; inhibition, % at 12.5 µM; 60% of 6,200 active;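 active = mean inhibition above about 50%, limit read from the data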;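 also: plate controls were enzyme with DMSO for no effect and wells without caspase-3 for full effect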
Target sequence (P42574 28-227 limits assumed): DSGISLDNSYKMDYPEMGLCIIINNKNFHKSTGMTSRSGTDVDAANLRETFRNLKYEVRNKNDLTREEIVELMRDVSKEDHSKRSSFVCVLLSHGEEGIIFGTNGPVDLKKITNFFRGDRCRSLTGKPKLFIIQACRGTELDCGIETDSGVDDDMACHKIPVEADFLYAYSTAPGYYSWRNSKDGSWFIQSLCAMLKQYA
Luc interf: interferes with luciferase luminescence in SENP counter-screen | shares compounds with SENP7 inh | 39% of 6,200 active | inhibition, % at 12.5 µM | Pre-incubated SENP8/Z-RLRGG-aminoluciferin, luciferase luminescence interference;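 active = mean inhibition above about 50% when retested at one dose, limit read from the data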;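 also: plate controls were DMSO wells with completed reaction for no effect and substrate without enzyme for full effect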
Numbers without * were called inactive; / = no result given.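 The calls were made as follows, unless noted: active = mean inhibition above about 50% in the one-dose retest (limit read from the data); inactive = the rest.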

SMILES	SENP6 inh	SENP8 block-1	Platelet DG rel	SENP7 inh	SENP1 FRET inh	SENP8 block-2	SENP8 confirm	SENP6 confirm	SENP7 confirm	Casp3 select	Luc interf
CC(C)C[C@H](NC(=O)OCC1c2ccccc2-c2ccccc21)C(=O)O	/	1	/	/	2	/	/	/	/	/	/
Cc1ccc(O)c(NC(=O)c2ccc3c(c2)C(=O)N(Cc2cccnc2)C3=O)c1	47	8	15	86*	6	39	0	14	32	18	-1
COc1ccc2c(c1)CCc1c(C(=O)NC3CCCCC3)noc1-2	33	16	-3	86*	1	0	-24	-11	0	4	-3
O=c1[nH]c(-c2ccccc2)cnc1-c1ccccc1	52*	-406	17	74*	-122	33	8	12	12	19	12
N#Cc1c(N)n(CCc2ccc(F)cc2)c2nc3ccccc3nc12	62*	-413	-3	15	-30	24	-17	0	4	-1	-2
Cc1cc(NC(=O)c2cccnc2Cl)ccc1NC(=O)c1cc2ccccc2o1	-28	4	-15	-4	2	-6	/	/	/	/	/
O=C(Nc1cccc(O)c1)c1cc(-c2ccc3c(c2)OCO3)on1	96*	-12	95*	101*	1	90*	15	95*	36	77*	2
Cc1ccccc1N=C1C(=O)Nc2ccccc21	/	18	/	/	0	/	/	/	/	/	/
O=C(CSCc1c(F)cccc1Cl)NNC(=S)NC1CCCCC1	0	-2	0	6	0	2	/	/	/	/	/
O=C(Nc1cccnc1)c1cc(-c2ccc(F)cc2)on1	64*	16	3	76*	3	56*	10	22	39	32	2
O=C(N[C@@H]1CC[C@@H](CCn2cc(-c3ccccc3)nn2)O[C@@H]1CO)c1cnccn1	/	9	/	/	0	/	/	/	/	/	/
COc1ccc(N2CCN(C(=O)c3ccc4c(c3)CCN4S(C)(=O)=O)CC2)cc1	/	28	/	/	1	/	/	/	/	/	/
COCc1cn(CC[C@@H]2CC[C@@H](NC(=O)Nc3ccc4c(c3)OCO4)[C@@H](CO)O2)nn1	/	16	/	/	3	/	/	/	/	/	/
COc1ccc(S(=O)(=O)N(C)C[C@H]2Oc3c(NC(=O)NC(C)C)cccc3C(=O)N([C@H](C)CO)C[C@@H]2C)cc1	5	6	/	12	2	2	/	/	/	/	/
COc1ccc(-c2csc(Nc3cccc(C)n3)n2)cc1C	/	17	6	/	3	/	/	/	/	/	/
O=C(O)c1cc(N/N=C/c2ccc(N3CCOCC3)cc2)ccc1Cl	-17	-284	-2	31	-9	51*	75*	73*	94*	23	75*
O=C1C(c2ccnc3ccccc23)=C(O)c2ccccc21	64*	62*	20	97*	16	39	86*	86*	97*	94*	88*
Nc1cccc2c1C(=O)N(CCOc1ccc(F)cc1)C2=O	68*	-321	8	55*	-28	49	55*	48	85*	53*	5
CCS(=O)(=O)Nc1ccc(-c2nc3cccnc3s2)cc1	73*	-402	17	53*	-113	64*	75*	73*	94*	86*	78*
CC(C)OC(=O)CSc1ncnc2c1cnn2-c1ccccc1	33	-25	3	52*	1	19	15	18	26	28	7
CCCOc1c(Br)cc(C(=O)OCC(=O)NC2CC2)cc1OC	-13	13	9	5	3	0	/	/	/	/	/
C(=N\Nc1nc2ccccc2[nH]1)/c1ccc2ncccc2c1	-25	-398	12	31	-11	-10	/	/	/	/	/
O=c1cc(-c2ccccc2)[nH]n1-c1nc2ccccc2[nH]1	65*	-264	3	11	-64	24	35	52*	85*	78*	49
COc1ccc(N2CS(=O)CC2=O)cc1 (stereo not given)	-5	-3	-1	-5	1	-10	/	/	/	/	/
O=C1NC(=S)S/C1=C/c1ccc(OC(=O)c2ccco2)cc1	76*	27	-7	29	25	46	21	32	9	26	10
SMILES	SENP6 inh	SENP8 block-1	Platelet DG rel	SENP7 inh	SENP1 FRET inh	SENP8 block-2	SENP8 confirm	SENP6 confirm	SENP7 confirm	Casp3 select	Luc interf
COc1ccc(-c2nnc(-c3ccc(N(C)C)cc3)o2)cc1	3	-304	-5	4	-8	-10	/	/	/	/	/
O=C(CSc1nc(C(F)(F)F)cc(=O)[nH]1)N1CCCC1	-9	5	0	11	2	8	/	/	/	/	/
Cc1cccc(-c2cc3nc4c(c(NCc5ccco5)n3n2)CCCC4)c1	88*	-267	15	44	-5	81*	17	12	15	24	26
CC(C)c1ccccc1NC(=O)CNCCOc1ccccc1F	-30	17	3	-3	2	-3	/	/	/	/	/
Nc1[nH]c(C(=O)c2ccccc2)c(-c2ccccc2Br)c1C(=O)NCCc1ccc(Cl)cc1Cl	/	1	/	/	-1	/	/	/	/	/	/
O=C(Nc1ccc(F)c(Cl)c1)c1cncs1	10	14	-5	4	2	-3	/	/	/	/	/
COc1ccc2nc(NC(=O)c3ccc(F)cc3)sc2c1	64*	-237	3	90*	2	25	8	37	32	25	-1
CC(=O)c1sc(N/N=C/c2cccc(O)c2)nc1C	11	-402	4	1	-43	4	/	/	/	/	/

Source: PubChem
